From ChEMBL document CHEMBL4808192, “Synthesis and biological evaluation of novel imidazo[1,2-a]pyridine-oxadiazole hybrids as anti-proliferative agents: Study of microtubule polymerization inhibition and DNA binding” (Bioorg Med Chem, 2021)
The source made the active and inactive calls. The rule behind the calls is not given here.

Legend:
[1] = system: A549; experiment: Antiproliferative activity against human A549 cells assessed as reduction in cell viability incubated for 48 hrs by MTT assay; assay type: functional, cell-based; settings: A549, 48 h
Outline: (§1)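 Cells grown in medium with 10% FBS and 1% antibiotic-antimycotic at 37 °C, passaged at 80–90% confluence with 0.25% trypsin/1 mM EDTA. Seeded at 1000–4000 cells/well and grown overnight. Medium was then replaced and compounds added at various concentrations for 48 h. MTT (0.5 mg/mL) was added for 4 h at 37 °C, formazan dissolved in DMSO and absorbance read at 570 nm. IC50 is the 50% inhibitory concentration.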

[2] = system: PC-3; experiment: Antiproliferative activity against human PC-3 cells assessed as reduction in cell viability incubated for 48 hrs by MTT assay; assay type: functional, cell-based; settings: PC-3, 48 h; outline: as §1
[3] = system: DU-145; experiment: Antiproliferative activity against human DU-145 cells assessed as reduction in cell viability incubated for 48 hrs by MTT assay; assay type: functional, cell-based; settings: DU-145, 48 h; outline: as §1
[4] = system: HEK293; experiment: Cytotoxicity against human HEK293 cells assessed as reduction in cell viability incubated for 48 hrs by MTT assay; assay type: cell-based; settings: HEK293, 48 h; outline: as §1
[5] = Selectivity index, ratio of IC50 for human HEK293 cells to IC50 for human A549 cells assessed as reduction in cell viability measured after 48 hrs by MTT assay; assay type: toxicity; settings: HEK293 cells versus A549 cells, read-out: Ratio IC50
[6] = Selectivity index, ratio of IC50 for human HEK293 cells to IC50 for human PC-3 cells assessed as reduction in cell viability measured after 48 hrs by MTT assay; assay type: toxicity; settings: HEK293 cells versus PC-3 cells, read-out: Ratio IC50
[7] = Selectivity index, ratio of IC50 for human HEK293 cells to IC50 for human DU-145 cells assessed as reduction in cell viability measured after 48 hrs by MTT assay
[8] = Induction of apoptosis in human HEK293 cells assessed as viable cells at 2.8 uM measured after 48 hrs by Annexin V-FITC/Propidium iodide staining based flowcytometry analysis (reference value: 80.2%); assay type: cell-based; settings: read-out: Activity
[9] = system: HEK293; experiment: Induction of apoptosis in human HEK293 cells assessed as pre and post apoptotic cells at 2.8 uM measured after 48 hrs by Annexin V-FITC/Propidium iodide staining based flowcytometry analysis (reference value: 0.2%); assay type: cell-based; settings: hek293, 48 h
[10] = system: A549; experiment: Cell cycle arrest in human A549 cells assessed as accumulation of cells at S phase at 2.8 uM measured after 48 hrs by propidium iodide staining based FACS cytometry analysis (reference value: 12.7%); assay type: functional
[11] = system: A549; experiment: Induction of apoptosis in human A549 cells assessed as viable cells at 2.8 uM measured after 48 hrs by Annexin V-FITC/Propidium iodide staining based flowcytometry analysis (reference value: 83.1%); assay type: functional; settings: read-out: Activity
[12] = system: A549; experiment: Induction of apoptosis in human A549 cells assessed as pre and post apoptotic cells at 2.8 uM measured after 48 hrs by Annexin V-FITC/Propidium iodide staining based flowcytometry analysis (reference value: 0.1%); assay type: functional
[13] = system: A549; experiment: Cell cycle arrest in human A549 cells assessed as accumulation of cells at subG1 phase at 2.8 uM measured after 48 hrs by propidium iodide staining based FACS cytometry analysis (reference value: 4.2%); assay type: functional
[14] = system: A549; experiment: Cell cycle arrest in human A549 cells assessed as accumulation of cells at G0/G1 phase at 2.8 uM measured after 48 hrs by propidium iodide staining based FACS cytometry analysis (reference value: 73%); assay type: functional
[15] = system: A549; experiment: Cell cycle arrest in human A549 cells assessed as accumulation of cells at G2/M phase at 2.8 uM measured after 48 hrs by propidium iodide staining based FACS cytometry analysis (reference value: 10.1%); assay type: functional
[16] = system: HEK293; experiment: Cell cycle arrest in human HEK293 cells assessed as accumulation of cells at G0/G1 phase at 2.8 uM measured after 48 hrs by propidium iodide staining based FACS cytometry analysis (reference value: 64.1%); settings: hek293, 48 h
[17] = system: HEK293; experiment: Cell cycle arrest in human HEK293 cells assessed as accumulation of cells at G2/M phase at 2.8 uM measured after 48 hrs by propidium iodide staining based FACS cytometry analysis (reference value: 16.1%); settings: hek293, 48 h
[18] = (§2) Inhibition of pig brain tubulin polymerization incubated for 1 hr by fluorescence based analysis; assay type: tissue-based, Sus scrofa
Outline: (§3)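 Cell-free fluorescence kit assay with porcine brain tubulin (2 mg/mL) in 80 mM PIPES pH 6.9, 2.0 mM MgCl2, 0.5 mM EGTA, 1.0 mM GTP and glycerol. Compound tested at 0.5, 1, 2, 4 and 8 μM, with a DMSO vehicle and a 3 μM podophyllotoxin reference. Polymerization followed at excitation 360/emission 440 nm for 1 h at 37 °C. Inhibition taken relative to vehicle; IC50 is the concentration giving 50% inhibition of assembly.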

[19] = organism: Sus scrofa; experiment: as §2; assay type: tissue-based; outline: as §3
[20] = organism: Sus scrofa; experiment: Inhibition of pig brain tubulin polymerization at 0.5 uM incubated for 1 hr by fluorescence based analysis relative to control; assay type: tissue-based; outline: as §3
[21] = biological target: Tubulin (Homo sapiens) (UniProt P68371+Q9H4B7+P0DPH7+P68366+Q13509+Q71U36+P04350+Q3ZCM7+P07437+P68363+Q9BQE3+Q6PEY2+Q13885+Q9BVA1+Q9BUF5); experiment: Inhibition of tubulin polymerization in human A549 cells assessed as disruption of microtubule network at IC50 measured after 48 hrs by confocal microscopic analysis; assay type: cell-based
[22] = system: HEK293; experiment: Cell cycle arrest in human HEK293 cells assessed as accumulation of cells at sub-G1 phase at 2.8 uM measured after 48 hrs by propidium iodide staining based FACS cytometry analysis (reference value: 1%); settings: hek293, 48 h
[23] = system: HEK293; experiment: Cell cycle arrest in human HEK293 cells assessed as accumulation of cells at S phase at 2.8 uM measured after 48 hrs by propidium iodide staining based FACS cytometry analysis (reference value: 18.8%); settings: hek293, 48 h
[24] = organism: Sus scrofa; experiment: Inhibition of pig brain tubulin polymerization at 1 uM incubated for 1 hr by fluorescence based analysis relative to control; assay type: tissue-based; outline: as §3
[25] = organism: Sus scrofa; experiment: Inhibition of pig brain tubulin polymerization at 2 uM incubated for 1 hr by fluorescence based analysis relative to control; assay type: tissue-based; outline: as §3
[26] = organism: Sus scrofa; experiment: Inhibition of pig brain tubulin polymerization at 4 uM incubated for 1 hr by fluorescence based analysis relative to control; assay type: tissue-based; outline: as §3
[27] = organism: Sus scrofa; experiment: Inhibition of pig brain tubulin polymerization at 8 uM incubated for 1 hr by fluorescence based analysis relative to control; assay type: tissue-based; outline: as §3
[28] = system: Calf thymus DNA; experiment: Binding affinity to calf thymus DNA assessed as absorption peak between 310 and 312 nm at 10 uM measured every 5 mins by UV-Vis spectroscopic analysis; settings: Bos taurus
Outline: (§4)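 UV–Vis titration at 25 °C in a 1 cm quartz cuvette. Compound at about 10 μM (1 mM stock in 1:1 DMSO:water). CT-DNA (1 mM stock in 100 mM Tris-HCl pH 7.0) added about 0.5 μM at a time until the band was unchanged over five successive additions. Spectra recorded from 200 to 400 nm.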

[29] = system: Calf thymus DNA; experiment: Binding affinity to calf thymus DNA assessed as hyperchromicity at 10 uM measured every 5 mins by UV-Vis spectroscopic analysis; settings: Bos taurus; outline: as §4
[30] = system: Calf thymus DNA; experiment: Binding affinity to calf thymus DNA measured every 5 mins by UV-Vis spectroscopic analysis; design: species or system Bos taurus; outline: as §4
[31] = system: Calf thymus DNA; experiment: Binding affinity to calf thymus DNA assessed as hypochromicity at 10 uM measured every 5 mins by fluorescence titration analysis; settings: Bos taurus
Outline: (§5)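 Fluorescence titration at 25 °C in a 1 cm quartz cuvette. Compound held at 10 μM while CT-DNA was added about 0.5 μM per step. Excitation 250 nm, emission scanned 300–500 nm with the peak followed at 360 nm. Each spectrum is the average of three scans. Cuvettes washed with water and about 0.1 N nitric acid between runs.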

[32] = system: Calf thymus DNA; experiment: Binding affinity to calf thymus DNA assessed as emission spectra at 360 nm at 10 uM measured every 5 mins by fluorescence titration analysis; settings: Bos taurus; outline: as §5
[33] = system: Calf thymus DNA; experiment: Binding affinity to calf thymus DNA assessed as decrease in positive peak intensity at compound:DNA concentration ratio of 1:1 to 1:2 by CD spectroscopy; settings: Bos taurus
Outline: (§6)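 Circular dichroism of CT-DNA (10 × 10^-6 M) in 100 mM Tris-HCl pH 7.0 at 25 °C. Spectra taken from 220 to 320 nm at CT-DNA:compound molar ratios of 1:0, 1:1 and 1:2. Each spectrum is the average of three scans.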

[34] = system: Calf thymus DNA; experiment: Binding affinity to calf thymus DNA assessed as decrease in negative peak intensity at compound:DNA concentration ratio of 1:1 to 1:2 by CD spectroscopy; settings: Bos taurus; outline: as §6
[35] = system: Calf thymus DNA; experiment: Binding affinity to calf thymus DNA assessed as increase in viscosity at 15 uM by Ostwald viscometric analysis; settings: Bos taurus
Outline: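 Ostwald viscometer in a 25 °C water bath. CT-DNA (150 μM, in 100 mM Tris-HCl pH 7.0) was measured alone, then after mixing with compound at 15 μM. EtBr and Hoechst 33342 complexes with CT-DNA served as controls.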

Cc1cc(Br)c2nc(-c3nnc(-c4ccccc4)o3)cn2c1
IC50 [1]: 14.5 µM | IC50 [2]: 17.8 µM | IC50 [3]: 18.9 µM

Cc1cccn2cc(-c3nnc(-c4ccc(N(C)C)cc4)o3)nc12
IC50 [1]: 12.3 µM | IC50 [2]: 11.6 µM | IC50 [3]: 10.8 µM

COc1cc([C@@H]2c3cc4c(cc3[C@H](O)[C@H]3COC(=O)[C@H]23)OCO4)cc(OC)c1OC [PODOFILOX]
IC50 [2]: 0.06 µM | IC50 [3]: 0.06 µM

COc1cc(-c2nnc(-c3cn4ccccc4n3)o2)cc(OC)c1OC
IC50 [1]: 2.8 µM | IC50 [2]: 3.5 µM | IC50 [3]: 4.5 µM | IC50 [4]: 89 µM | selectivity ratio at 48 h [5]: 29 | selectivity ratio at 48 h [6]: 25.4 | Ratio IC50 [7]: 19.7 | viability at 48 h, 2.8 µM [8]: 18.5% | Activity [9]: 74.5% | Activity [10]: 6.9% | viability at 2.8 µM [11]: 4.3% | Activity [12]: 86.5% | Activity [13]: 1.3% | Activity [14]: 74.5% | Activity [15]: 17.1% | Activity [16]: 63.2% | Activity [17]: 15.7% | IC50 [18]: 3.45 µM | inhibition [19]: Dose-Dependent Effect | inhibition [20]: 4.6% | inhibition [21]: Active | Activity [22]: 2.1% | Activity [23]: 18.8% | inhibition [24]: 11.5% | inhibition [25]: 21.7% | inhibition [26]: 60.1% | inhibition [27]: 81.2% | Activity [28]: Active | Activity [29]: Active | Kd [30]: 0.042 µM | Activity [31]: Active | Activity [32]: Active | Activity [33]: Active | Activity [34]: Active | Activity [35]: Active

Cc1cccn2cc(-c3nnc(-c4ccccc4)o3)nc12
IC50 [1]: 23.4 µM | IC50 [2]: 22.8 µM | IC50 [3]: 21.8 µM

COc1ccc(-c2nnc(-c3cn4cccc(C)c4n3)o2)cc1OC
IC50 [1]: 10.9 µM | IC50 [2]: 11.5 µM | IC50 [3]: 11.8 µM

Cc1cc(Br)c2nc(-c3nnc(-c4ccc(Br)cc4)o3)cn2c1
IC50 [1]: 23.4 µM | IC50 [2]: 24.5 µM | IC50 [3]: 22.3 µM

Cc1cc(Br)c2nc(-c3nnc(-c4ccc(N(C)C)cc4)o3)cn2c1
IC50 [1]: 10.8 µM | IC50 [2]: 11.2 µM | IC50 [3]: 12.8 µM

c1ccc(-c2nnc(-c3cn4ccccc4n3)o2)cc1
IC50 [1]: 23.4 µM | IC50 [2]: 22.2 µM | IC50 [3]: 23.4 µM

COc1cc(-c2nnc(-c3cn4cccc(C)c4n3)o2)cc(OC)c1OC
IC50 [1]: 9.9 µM | IC50 [2]: 10.9 µM | IC50 [3]: 11.2 µM

Brc1ccc(-c2nnc(-c3cn4ccccc4n3)o2)cc1
IC50 [1]: > 50 µM | IC50 [2]: > 50 µM | IC50 [3]: > 50 µM

Cc1cc(Br)c2nc(-c3nnc(-c4ccc(Cl)cc4)o3)cn2c1
IC50 [1]: 43.5 µM | IC50 [2]: 42 µM | IC50 [3]: 46 µM

Clc1ccc(-c2nnc(-c3cn4ccccc4n3)o2)cc1
IC50 [1]: 32.4 µM | IC50 [2]: 33.7 µM | IC50 [3]: 32.8 µM

Cc1cccn2cc(-c3nnc(-c4ccccc4I)o3)nc12
IC50 [1]: 33.4 µM | IC50 [2]: 33.5 µM | IC50 [3]: 31.5 µM

Cc1cccn2cc(-c3nnc(-c4ccc(Br)cc4)o3)nc12
IC50 [1]: 34.7 µM | IC50 [2]: 37.8 µM | IC50 [3]: 38.9 µM

COc1ccc(-c2nnc(-c3cn4cccc(C)c4n3)o2)cc1
IC50 [1]: 12.8 µM | IC50 [2]: 11.8 µM | IC50 [3]: 10.8 µM

COc1ccc(-c2nnc(-c3cn4ccccc4n3)o2)cc1
IC50 [1]: 11.9 µM | IC50 [2]: 13.4 µM | IC50 [3]: 12.9 µM
